In brackets after ≈: the same amount, converted by molar mass.
system: not listed separately; test: Percent of unbound ligand in Beagle dog at 0.5 mg/kg, po; format: ADME, organism-based, Canis lupus familiaris; set-up: dose 0.5 mg/kg, route oral; details: in vivo

| Compound | fraction unbound |
| --- | --- |
| CCC[C@H](C(N)=O)[C@@H](CC(C)C)C(=O)N[C@H]1CCCCN(Cc2cccc(Nc3ccccc3)c2)C1=O | 0.015 |
| CCC[C@H](C(N)=O)[C@@H](CC(C)C)C(=O)N[C@H]1CCCCN(Cc2cccc(Oc3ccccc3)c2)C1=O | 0.004 |

system: not listed separately; test: Clearance in Beagle dog at 0.5 mg/kg, po; format: ADME, organism-based, Canis lupus familiaris; set-up: dose 0.5 mg/kg, route oral; details: in vivo
Method in brief: (§1)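 Beagle dogs were dosed in cassette format with up to nine other compounds. Doses were kept low to limit interactions: 0.25 mg/kg iv and 0.5 or 1.0 mg/kg po. Pharmacokinetic parameters were derived from these dosings.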

| Compound | CL/F [mL/min/kg] |
| --- | --- |
| CCC[C@H](C(N)=O)[C@@H](CC(C)C)C(=O)N[C@H]1CCCCN(Cc2cccc(Nc3ccccc3)c2)C1=O | 10 |
| CCC[C@H](C(N)=O)[C@@H](CC(C)C)C(=O)N[C@H]1CCCCN(Cc2cccc(Oc3ccccc3)c2)C1=O | 31.7 |

system: not listed separately; test: Clearance in Beagle dog at 1 mg/kg, po; format: ADME, organism-based, Canis lupus familiaris; set-up: dose 1 mg/kg, route oral; details: in vivo; method in brief: as §1

| Compound | CL/F [mL/min/kg] |
| --- | --- |
| CCCC(C(N)=O)C(CC(C)C)C(=O)N[C@H]1CCCCN(Cc2cccc(-c3ccc(F)c(Cl)c3)c2)C1=O (single isomer, unassigned) | 6.67 |

system: Canis familiaris; test: Volume of distribution in Beagle dog at 0.5 mg/kg, po; format: ADME, organism-based, Canis lupus familiaris; set-up: dose 0.5 mg/kg, route oral; details: in vivo; method in brief: as §1

| Compound | Vss [L/kg] |
| --- | --- |
| CCC[C@H](C(N)=O)[C@@H](CC(C)C)C(=O)N[C@H]1CCCCN(Cc2cccc(Nc3ccccc3)c2)C1=O | 0.4 |
| CCC[C@H](C(N)=O)[C@@H](CC(C)C)C(=O)N[C@H]1CCCCN(Cc2cccc(Oc3ccccc3)c2)C1=O | 1.3 |

system: Canis familiaris; test: Volume of distribution in Beagle dog at 1 mg/kg, po; format: ADME, organism-based, Canis lupus familiaris; set-up: dose 1 mg/kg, route oral; details: in vivo; method in brief: as §1

| Compound | Vss [L/kg] |
| --- | --- |
| CCCC(C(N)=O)C(CC(C)C)C(=O)N[C@H]1CCCCN(Cc2cccc(-c3ccc(F)c(Cl)c3)c2)C1=O (single isomer, unassigned) | 0.8 |

system: not listed separately; test: Half life in Beagle dog at 0.5 mg/kg, po; format: ADME, organism-based, Canis lupus familiaris; set-up: dose 0.5 mg/kg, route oral; details: in vivo; method in brief: as §1

| Compound | half-life [h] |
| --- | --- |
| CCC[C@H](C(N)=O)[C@@H](CC(C)C)C(=O)N[C@H]1CCCCN(Cc2cccc(Nc3ccccc3)c2)C1=O | 1 |
| CCC[C@H](C(N)=O)[C@@H](CC(C)C)C(=O)N[C@H]1CCCCN(Cc2cccc(Oc3ccccc3)c2)C1=O | 0.5 |

system: not listed separately; test: Half life in Beagle dog at 1 mg/kg, po; format: ADME, organism-based, Canis lupus familiaris; set-up: dose 1 mg/kg, route oral; details: in vivo; method in brief: as §1

| Compound | half-life [h] |
| --- | --- |
| CCCC(C(N)=O)C(CC(C)C)C(=O)N[C@H]1CCCCN(Cc2cccc(-c3ccc(F)c(Cl)c3)c2)C1=O (single isomer, unassigned) | 1.3 |

system: not listed separately; test: Cmax in Beagle dog at 0.5 mg/kg, po; format: ADME, organism-based, Canis lupus familiaris; set-up: dose 0.5 mg/kg, route oral; details: in vivo; method in brief: as §1

| Compound | Cmax [nM] |
| --- | --- |
| CCC[C@H](C(N)=O)[C@@H](CC(C)C)C(=O)N[C@H]1CCCCN(Cc2cccc(Nc3ccccc3)c2)C1=O | 17 |
| CCC[C@H](C(N)=O)[C@@H](CC(C)C)C(=O)N[C@H]1CCCCN(Cc2cccc(Oc3ccccc3)c2)C1=O | 25 |

system: not listed separately; test: Cmax in Beagle dog at 1 mg/kg, po; format: ADME, organism-based, Canis lupus familiaris; set-up: dose 1 mg/kg, route oral; details: in vivo; method in brief: as §1

| Compound | Cmax [nM] |
| --- | --- |
| CCCC(C(N)=O)C(CC(C)C)C(=O)N[C@H]1CCCCN(Cc2cccc(-c3ccc(F)c(Cl)c3)c2)C1=O (single isomer, unassigned) | 116 |

system: not listed separately; test: Oral bioavailability in Beagle dog at 0.5 mg/kg, po; format: ADME, organism-based, Canis lupus familiaris; details: in vivo; method in brief: as §1

| Compound | bioavailability [%] |
| --- | --- |
| CCC[C@H](C(N)=O)[C@@H](CC(C)C)C(=O)N[C@H]1CCCCN(Cc2cccc(Nc3ccccc3)c2)C1=O | 3 |
| CCC[C@H](C(N)=O)[C@@H](CC(C)C)C(=O)N[C@H]1CCCCN(Cc2cccc(Oc3ccccc3)c2)C1=O | 8 |

system: not listed separately; test: Oral bioavailability in Beagle dog at 1 mg/kg, po; format: ADME, organism-based, Canis lupus familiaris; details: in vivo
Method in brief: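 Beagle dogs given compounds in cassette format with up to nine other compounds. Doses were kept low to limit interactions: 0.25 mg/kg iv, and 0.5 or 1.0 mg/kg po.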

| Compound | bioavailability [%] |
| --- | --- |
| CCCC(C(N)=O)C(CC(C)C)C(=O)N[C@H]1CCCCN(Cc2cccc(-c3ccc(F)c(Cl)c3)c2)C1=O (single isomer, unassigned) | 25 |

system: not listed separately; test: Inhibition of gamma secretase mediated Notch1 signalling in NIH3T3 cells; format: functional, cell-based; details: Mus musculus
Method in brief: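 NIH3T3 cells were grown in DMEM with 10% calf serum, penicillin/streptomycin, 2 mM L-glutamine and 1 mM pyruvate. They were transiently batch-transfected for 24 h with mouse Notch-1 ΔE, vector DNA and a CBF1-luciferase reporter (four tandem CBF1 binding elements). Cells were then replated in defined medium with 0.0125% BSA, treated with serial compound dilutions for 20 h, and read by luciferase luminescence.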

| Compound | IC50 [nM] |
| --- | --- |
| CCC[C@H](C(N)=O)[C@@H](CC(C)C)C(=O)N[C@H]1CCCCN(Cc2cccc(Nc3ccccc3)c2)C1=O | 64 |
| CCC[C@H](C(N)=O)[C@@H](CC(C)C)C(=O)N[C@H]1CCCCN(Cc2cccc(Oc3ccccc3)c2)C1=O | 82 |
| CCCC(C(N)=O)C(CC(C)C)C(=O)N[C@H]1CCCCN(Cc2cccc(-c3ccc(F)c(Cl)c3)c2)C1=O (single isomer, unassigned) | 18 |

system: HEK293; test: Inhibition of beta-amyloid peptide production in HEK293 cell line; format: functional, cell-based; details: Homo sapiens

| Compound | IC50 [nM] |
| --- | --- |
| CCC[C@H](C(=O)OC)[C@@H](CC(C)C)C(=O)N[C@H]1CCCCN(Cc2cccc(Oc3ccccc3)c2)C1=O | 6000 |
| CCC[C@H](C(=O)NO)[C@@H](CC(C)C)C(=O)N[C@H]1CCCCN(Cc2cccc(I)c2)C1=O | 3000 |
| CCC[C@H](C(=O)N(C)OC)[C@@H](CC(C)C)C(=O)N[C@H]1CCCCN(Cc2cccc(Oc3ccccc3)c2)C1=O | 5000 |
| CCC[C@H](C(=O)NN)[C@@H](CC(C)C)C(=O)N[C@H]1CCCCN(Cc2cccc(Oc3ccccc3)c2)C1=O | 1600 |
| CCC[C@H](C(N)=O)[C@@H](CC(C)C)C(=O)N[C@H]1CCCCN(Cc2cncc(-c3ccccn3)c2)C1=O | 8800 |
| CCC[C@@H](CC(=O)NNC(=O)[C@@H](CCC)[C@@H](CC(C)C)C(=O)N[C@H]1CCCCN(Cc2cccc(Oc3ccccc3)c2)C1=O)C(=O)NO | > 10000 |
| CCC[C@H](C(=O)NNC(=O)[C@@H](CCC)[C@@H](CC(C)C)C(=O)N[C@H]1CCCCN(Cc2cccc(Oc3ccccc3)c2)C1=O)[C@@H](CC(C)C)C(N)=O | 226 |
| CCC[C@H](C(=O)NOC)[C@@H](CC(C)C)C(=O)N[C@H]1CCCCN(Cc2cccc(Oc3ccccc3)c2)C1=O | 5000 |
| CCC[C@H](C(=O)NC)[C@@H](CC(C)C)C(=O)N[C@H]1CCCCN(Cc2cccc(Oc3ccccc3)c2)C1=O | 5000 |
| CCC[C@H](C(=O)NNC(=O)[C@@H](CC(N)=O)CC(C)C)[C@@H](CC(C)C)C(=O)N[C@H]1CCCCN(Cc2cccc(Oc3ccccc3)c2)C1=O | > 10000 |
| CCC[C@H](C(=O)NNC(=O)[C@H](CC(C)C)[C@@H]1CCNC1=O)[C@@H](CC(C)C)C(=O)N[C@H]1CCCCN(Cc2cccc(Oc3ccccc3)c2)C1=O | > 10000 |
| CCC[C@H](C(=O)O)[C@@H](CC(C)C)C(=O)N[C@H]1CCCCN(Cc2cccc(Oc3ccccc3)c2)C1=O | > 3000 |
| CCC[C@H](C(N)=O)[C@@H](CC(C)C)C(=O)N[C@H]1CCCCN(Cc2cncc(-c3ccc(F)c(Cl)c3)c2)C1=O | 4 |
| CCC[C@H](C(N)=O)[C@@H](CC(C)C)C(=O)N[C@H]1CCCCN(Cc2cncc(-c3ccc(OC)cc3)c2)C1=O | 32 |
| CCC[C@H](C(N)=O)[C@@H](CC(C)C)C(=O)N[C@H]1CCCCN(Cc2cncc(-c3ccc(C(F)(F)F)cc3)c2)C1=O | 17 |
| CCC[C@H](C(N)=O)[C@@H](CC(C)C)C(=O)N[C@H]1CCCCN(Cc2cncc(-c3cccnc3)c2)C1=O | 2200 |
| CCC[C@H](C(N)=O)[C@@H](CC(C)C)C(=O)N[C@H]1CCCCN(Cc2cccc(Oc3ccccc3)c2)C1=O | 50 |
| CCCC(C(N)=O)C(CC(C)C)C(=O)N[C@H]1CCCCN(Cc2cccc(-c3ccc(Cl)cc3Cl)c2)C1=O (single isomer, unassigned) | 14 |
| CCCC(C(=O)NO)C(CC(C)C)C(=O)N[C@H]1CCCCN(Cc2cccc(-c3ccccc3OC)c2)C1=O (single isomer, unassigned) | 300 |
| CCCC(C(N)=O)C(CC(C)C)C(=O)N[C@H]1CCCCN(Cc2cccc(-c3ccc(F)c(Cl)c3)c2)C1=O (single isomer, unassigned) | 17 |

| Compound | IC50 [nM] |
| --- | --- |
| CCCC(C(N)=O)C(CC(C)C)C(=O)N[C@H]1CCCCN(Cc2cccc(-c3ccccc3OC)c2)C1=O (single isomer, unassigned) | 30 |
| CCCC(C(=O)NO)C(CC(C)C)C(=O)N[C@H]1CCCCN(Cc2cccc(-c3cccc(OC)c3)c2)C1=O (single isomer, unassigned) | 600 |
| CCCC(C(=O)NO)C(CC(C)C)C(=O)N[C@H]1CCCCN(Cc2cccc(-c3ccc(C(F)(F)F)cc3)c2)C1=O (single isomer, unassigned) | 230 |
| CCCC(C(=O)NO)C(CC(C)C)C(=O)N[C@H]1CCCCN(Cc2cccc(-c3cccc(F)c3)c2)C1=O (single isomer, unassigned) | 180 |
| CCCC(C(N)=O)C(CC(C)C)C(=O)N[C@H]1CCCCN(Cc2cccc(-c3cccc(OC)c3)c2)C1=O (single isomer, unassigned) | 150 |
| CCCC(C(N)=O)C(CC(C)C)C(=O)N[C@H]1CCCCN(Cc2cccc(-c3ccc(OC)cc3)c2)C1=O (single isomer, unassigned) | 8 |
| CCCC(C(N)=O)C(CC(C)C)C(=O)N[C@H]1CCCCN(Cc2cccc(-c3ccc(F)cc3)c2)C1=O (single isomer, unassigned) | 191 |
| CCCC(C(N)=O)C(CC(C)C)C(=O)N[C@H]1CCCCN(Cc2ccc(-c3ccc(C(F)(F)F)cc3)cc2)C1=O (single isomer, unassigned) | 90 |
| CCCC(C(=O)NO)C(CC(C)C)C(=O)N[C@H]1CCCCN(Cc2cccc(-c3ccc(F)c(Cl)c3)c2)C1=O (single isomer, unassigned) | 100 |
| CCCC(C(=O)NO)C(CC(C)C)C(=O)N[C@H]1CCCCN(Cc2cccc(-c3ccc(F)cc3)c2)C1=O (single isomer, unassigned) | 470 |
| CCCC(C(=O)NO)C(CC(C)C)C(=O)N[C@H]1CCCCN(Cc2cccc(-c3cccc(NC(C)=O)c3)c2)C1=O (single isomer, unassigned) | > 10000 |
| CCCC(C(=O)NO)C(CC(C)C)C(=O)N[C@H]1CCCCN(Cc2cccc(-c3cccc(C)c3)c2)C1=O (single isomer, unassigned) | 510 |
| CCCC(C(N)=O)C(CC(C)C)C(=O)N[C@H]1CCCCN(Cc2cccc(-c3cccc(F)c3)c2)C1=O (single isomer, unassigned) | 300 |
| CCCC(C(=O)NO)C(CC(C)C)C(=O)N[C@H]1CCCCN(Cc2cccc(-c3ccccc3-c3cccc4ccccc34)c2)C1=O (single isomer, unassigned) | 250 |
| CCCC(C(N)=O)C(CC(C)C)C(=O)N[C@H]1CCCCN(Cc2cccc(-c3ccc(C)cc3)c2)C1=O (single isomer, unassigned) | 40 |
| CCCC(C(=O)NO)C(CC(C)C)C(=O)N[C@H]1CCCCN(Cc2cccc(-c3ccc(Cl)cc3Cl)c2)C1=O (single isomer, unassigned) | 350 |
| CCCC(C(=O)NO)C(CC(C)C)C(=O)N[C@H]1CCCCN(Cc2cccc(-c3ccc(C)cc3)c2)C1=O (single isomer, unassigned) | 260 |
| CCCC(C(=O)NO)C(CC(C)C)C(=O)N[C@H]1CCCCN(Cc2cccc(-c3ccc(OC)cc3)c2)C1=O (single isomer, unassigned) | 470 |
| CCCC(C(N)=O)C(CC(C)C)C(=O)N[C@H]1CCCCN(Cc2cccc(-c3ccc(C(F)(F)F)cc3)c2)C1=O (single isomer, unassigned) | 10 |

system: not listed separately; test: Solubility at pH 7.4; format: physicochemical; details: buffer

| Compound | solubility [µg/mL] |
| --- | --- |
| CCC[C@H](C(N)=O)[C@@H](CC(C)C)C(=O)N[C@H]1CCCCN(Cc2cccc(Oc3ccccc3)c2)C1=O | 1 (≈ 1.97 µM) |
| CCCC(C(N)=O)C(CC(C)C)C(=O)N[C@H]1CCCCN(Cc2cccc(-c3ccc(F)c(Cl)c3)c2)C1=O (single isomer, unassigned) | 0.1 (≈ 0.184 µM) |

From ChEMBL document CHEMBL1147000, “Synthesis and evaluation of succinoyl-caprolactam gamma-secretase inhibitors” (Bioorg Med Chem Lett, 2006)
